Columns and labels:
Format in all cases: functional
[1] = Growth inhibition of human SNB75 cells at 10 uM after 48 hrs by sulforhodamine B assay; details: SNB-75, 48 h, values are per cent of control
Malme-3M = experiment: Growth inhibition of human MALME-3M cells at 10 uM after 48 hrs by sulforhodamine B assay; details: values are per cent of control
[2] = Growth inhibition of human UACC257 cells at 10 uM after 48 hrs by sulforhodamine B assay; details: UACC-257, 48 h, values are per cent of control
[3] = Growth inhibition of human OVCAR3 cells at 10 uM after 48 hrs by sulforhodamine B assay; details: OVCAR-3, 48 h, values are per cent of control
[4] = Growth inhibition of human OVCAR5 cells at 10 uM after 48 hrs by sulforhodamine B assay; details: OVCAR-5, 48 h, values are per cent of control
[5] = Growth inhibition of human SKOV3 cells at 10 uM after 48 hrs by sulforhodamine B assay; details: SK-OV-3, 48 h, values are per cent of control
A498 = experiment: Growth inhibition of human A498 cells at 10 uM after 48 hrs by sulforhodamine B assay; details: A498, 48 h, values are per cent of control
[6] = Growth inhibition of human UO31 cells at 10 uM after 48 hrs by sulforhodamine B assay; details: UO-31, 48 h, values are per cent of control
[7] = Growth inhibition of human PC3 cells at 10 uM after 48 hrs by sulforhodamine B assay; details: PC-3, 48 h, values are per cent of control
MCF7 = experiment: Growth inhibition of human MCF7 cells at 10 uM after 48 hrs by sulforhodamine B assay; details: MCF7, 48 h, values are per cent of control
MDA-MB-231 [8] = experiment: Growth inhibition of human MDA-MB-231 cells at 10 uM after 48 hrs by sulforhodamine B assay; details: MDA-MB-231, 48 h, values are per cent of control
CCRF-CEM [9] = experiment: Growth inhibition of human CCRF-CEM cells after 48 hrs by sulforhodamine B assay
Summary of the method: (§1)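 Five-dose testing against a 60-line human tumor cell panel. GI50 is the drug concentration giving a 50% reduction in net protein increase relative to untreated control cells.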

[10] = Growth inhibition of human MOLT4 cells after 48 hrs by sulforhodamine B assay; details: MOLT-4, 48 h
Summary of the method: (§2)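 Five-dose concentration series run across a panel of 60 human tumour cell lines. GI50 is taken as the drug concentration giving a 50% reduction in net protein increase relative to untreated control cells.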

[11] = Growth inhibition of human RPMI8226 cells after 48 hrs by sulforhodamine B assay; details: RPMI-8226, 48 h; summary of the method: as §2
SR = experiment: Growth inhibition of human SR cells after 48 hrs by sulforhodamine B assay; summary of the method: as §2
A549 = experiment: Growth inhibition of human A549/ATCC cells after 48 hrs by sulforhodamine B assay; details: A549, 48 h; summary of the method: as §1
[12] = Growth inhibition of human HOP62 cells after 48 hrs by sulforhodamine B assay; details: HOP-62, 48 h; summary of the method: as §1
[13] = Growth inhibition of human HOP92 cells after 48 hrs by sulforhodamine B assay; details: HOP-92, 48 h; summary of the method: as §1
NCI-H23 = experiment: Growth inhibition of human NCI-H23 cells after 48 hrs by sulforhodamine B assay; details: NCI-H23, 48 h; summary of the method: as §2
[14] = Growth inhibition of human COLO205 cells after 48 hrs by sulforhodamine B assay; details: COLO 205, 48 h; summary of the method: as §1
[15] = Growth inhibition of human HCC2998 cells after 48 hrs by sulforhodamine B assay; details: HCC 2998, 48 h; summary of the method: as §1
[16] = Growth inhibition of human HCT116 cells after 48 hrs by sulforhodamine B assay; details: HCT-116, 48 h; summary of the method: as §1
[17] = Growth inhibition of human HCT15 cells after 48 hrs by sulforhodamine B assay; details: HCT-15, 48 h; summary of the method: as §1
[18] = Growth inhibition of human SW620 cells after 48 hrs by sulforhodamine B assay; details: SW-620, 48 h; summary of the method: as §2
[19] = Growth inhibition of human SNB19 cells after 48 hrs by sulforhodamine B assay; details: SNB-19, 48 h; summary of the method: as §2
U-251 = experiment: Growth inhibition of human U251 cells after 48 hrs by sulforhodamine B assay; details: U-251, 48 h; summary of the method: as §2
M14 = experiment: Growth inhibition of human M14 cells after 48 hrs by sulforhodamine B assay; details: M14, 48 h; summary of the method: as §1
MDA-MB-435 = experiment: Growth inhibition of human MDA-MB-435 cells after 48 hrs by sulforhodamine B assay; details: MDA-MB-435, 48 h; summary of the method: as §1
SK-MEL-5 = experiment: Growth inhibition of human SK-MEL-5 cells after 48 hrs by sulforhodamine B assay; details: SK-MEL-5, 48 h; summary of the method: as §2
[20] = Growth inhibition of human UACC62 cells after 48 hrs by sulforhodamine B assay; details: UACC-62, 48 h
Summary of the method: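 Five-dose testing across the 60-line human tumour cell panel. GI50 is the drug concentration that gives a 50% reduction in net protein increase relative to control cells.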

[21] = Growth inhibition of human SKOV3 cells after 48 hrs by sulforhodamine B assay; details: SK-OV-3, 48 h; summary of the method: as §2
ACHN = experiment: Growth inhibition of human ACHN cells after 48 hrs by sulforhodamine B assay; summary of the method: as §1
CCRF-CEM [22] = experiment: Growth inhibition of human CCRF-CEM cells at 10 uM after 48 hrs by sulforhodamine B assay; details: values are per cent of control
[23] = Growth inhibition of human HL-60(TB) cells at 10 uM after 48 hrs by sulforhodamine B assay; details: HL-60, 48 h, values are per cent of control
K562 = experiment: Growth inhibition of human K562 cells at 10 uM after 48 hrs by sulforhodamine B assay; details: K562, 48 h, values are per cent of control
[24] = Growth inhibition of human MOLT4 cells at 10 uM after 48 hrs by sulforhodamine B assay; details: MOLT-4, 48 h, values are per cent of control
[25] = Growth inhibition of human RPMI8226 cells at 10 uM after 48 hrs by sulforhodamine B assay; details: RPMI-8226, 48 h, values are per cent of control
HT-29 = experiment: Growth inhibition of human HT-29 cells at 10 uM after 48 hrs by sulforhodamine B assay; details: HT-29, 48 h, values are per cent of control
KM12 = experiment: Growth inhibition of human KM12 cells at 10 uM after 48 hrs by sulforhodamine B assay; details: KM12, 48 h, values are per cent of control
[26] = Growth inhibition of human PC3 cells after 48 hrs by sulforhodamine B assay; details: PC-3, 48 h; summary of the method: as §2
MDA-MB-231 [27] = experiment: Growth inhibition of human MDA-MB-231 cells after 48 hrs by sulforhodamine B assay; details: MDA-MB-231, 48 h; summary of the method: as §1
[28] = Growth inhibition of human Hs 578T cells after 48 hrs by sulforhodamine B assay; summary of the method: as §1
MDA-MB-468 = experiment: Growth inhibition of human MDA-MB-468 cells after 48 hrs by sulforhodamine B assay; details: MDA-MB-468, 48 h; summary of the method: as §1

## COc1ccc(/C=C(\C#N)c2ccc3c(c2)OCO3)c2ccccc12
[1]
  growth, % of control at 10 µM: -3.1%
Malme-3M
  growth, % of control at 10 µM: 37.9%
[2]
  growth, % of control at 10 µM: 41%
[3]
  growth, % of control at 10 µM: -21.2%
[4]
  growth, % of control at 10 µM: 55.7%
[5]
  growth, % of control at 10 µM: 26.9%
A498
  growth, % of control at 10 µM: -8.4%
[6]
  growth, % of control at 10 µM: 42.1%
[7]
  growth, % of control at 10 µM: 36.1%
MCF7
  growth, % of control at 10 µM: 12.1%
MDA-MB-231 [8]
  growth, % of control at 10 µM: 39.4%
CCRF-CEM [9]
  GI50: 1.91 µM
[10]
  GI50: 3.71 µM
[11]
  GI50: 3.85 µM
SR
  GI50: 5.44 µM
A549
  GI50: 2.65 µM
[12]
  GI50: 2.14 µM
[13]
  GI50: 12 µM
NCI-H23
  GI50: 5.09 µM
[14]
  GI50: 1.61 µM
[15]
  GI50: 5.42 µM
[16]
  GI50: 2.41 µM
[17]
  GI50: 0.75 µM
[18]
  GI50: 0.72 µM
[19]
  GI50: 4.24 µM
U-251
  GI50: 2.71 µM
M14
  GI50: 1.68 µM
MDA-MB-435
  GI50: 0.31 µM
SK-MEL-5
  GI50: 1.52 µM
[20]
  GI50: 1.51 µM
[21]
  GI50: 2.35 µM
ACHN
  GI50: 4.24 µM
CCRF-CEM [22]
  growth, % of control at 10 µM: 21.6%
[23]
  growth, % of control at 10 µM: 7.8%
K562
  growth, % of control at 10 µM: 19.1%
[24]
  growth, % of control at 10 µM: 26.8%
[25]
  growth, % of control at 10 µM: 5.3%
HT-29
  growth, % of control at 10 µM: 10%
KM12
  growth, % of control at 10 µM: 21%
[26]
  GI50: 3.04 µM
MDA-MB-231 [27]
  GI50: 2.43 µM
[28]
  GI50: 2.63 µM
MDA-MB-468
  GI50: 0.51 µM

## N#C/C(=C\c1cccc2ccccc12)c1ccc2c(c1)OCO2
[1]
  growth, % of control at 10 µM: 61.6%
Malme-3M
  growth, % of control at 10 µM: 73.3%
[2]
  growth, % of control at 10 µM: 103%
[3]
  growth, % of control at 10 µM: 46.8%
[4]
  growth, % of control at 10 µM: 98.2%
[5]
  growth, % of control at 10 µM: 61.9%
A498
  growth, % of control at 10 µM: 35.7%
[6]
  growth, % of control at 10 µM: 80.3%
[7]
  growth, % of control at 10 µM: 80.1%
MCF7
  growth, % of control at 10 µM: 26.1%
MDA-MB-231 [8]
  growth, % of control at 10 µM: 48.3%
CCRF-CEM [9]
  GI50: 3.65 µM
[10]
  GI50: 4.99 µM
[11]
  GI50: 4.49 µM
SR
  GI50: 1.6 µM
A549
  GI50: 5 µM
[12]
  GI50: 3.77 µM
[13]
  GI50: 4.55 µM
NCI-H23
  GI50: 6.45 µM
[14]
  GI50: 2.58 µM
[15]
  GI50: 11 µM
[16]
  GI50: 3.72 µM
[17]
  GI50: 1.77 µM
[18]
  GI50: 3.72 µM
[19]
  GI50: 6.29 µM
U-251
  GI50: 3.85 µM
M14
  GI50: 3.13 µM
MDA-MB-435
  GI50: 0.43 µM
SK-MEL-5
  GI50: 3.2 µM
[20]
  GI50: 2.63 µM
[21]
  GI50: 3.58 µM
ACHN
  GI50: 4.52 µM
CCRF-CEM [22]
  growth, % of control at 10 µM: 52.3%
K562
  growth, % of control at 10 µM: 21.7%
[25]
  growth, % of control at 10 µM: 77%
HT-29
  growth, % of control at 10 µM: 23.5%
KM12
  growth, % of control at 10 µM: 39.2%
[26]
  GI50: 5.52 µM
MDA-MB-231 [27]
  GI50: 5.11 µM
[28]
  GI50: 3.54 µM
MDA-MB-468
  GI50: 2.11 µM

## COc1ccc(/C=C(\C#N)c2ccc3c(c2)OCO3)c(OC)c1
[1]
  growth, % of control at 10 µM: 12.8%
Malme-3M
  growth, % of control at 10 µM: 49.3%
[2]
  growth, % of control at 10 µM: 44.7%
[3]
  growth, % of control at 10 µM: 15.3%
[4]
  growth, % of control at 10 µM: 81.6%
[5]
  growth, % of control at 10 µM: 33.2%
A498
  growth, % of control at 10 µM: 26.5%
[6]
  growth, % of control at 10 µM: 46.7%
[7]
  growth, % of control at 10 µM: 47%
MDA-MB-231 [8]
  growth, % of control at 10 µM: 48.9%
CCRF-CEM [9]
  GI50: 1.56 µM
[10]
  GI50: 2.81 µM
[11]
  GI50: 3.23 µM
SR
  GI50: 0.53 µM
A549
  GI50: 2.65 µM
[12]
  GI50: 3.3 µM
[13]
  GI50: 7.42 µM
NCI-H23
  GI50: 6.33 µM
[14]
  GI50: 1.59 µM
[15]
  GI50: 11.9 µM
[16]
  GI50: 2.68 µM
[17]
  GI50: 0.87 µM
[18]
  GI50: 1.23 µM
[19]
  GI50: 6.95 µM
M14
  GI50: 1.32 µM
MDA-MB-435
  GI50: 0.3 µM
SK-MEL-5
  GI50: 2.58 µM
[20]
  GI50: 2.32 µM
[21]
  GI50: 2.75 µM
ACHN
  GI50: 4.92 µM
CCRF-CEM [22]
  growth, % of control at 10 µM: 27%
[23]
  growth, % of control at 10 µM: 7.1%
K562
  growth, % of control at 10 µM: 15.9%
[24]
  growth, % of control at 10 µM: 22.7%
[25]
  growth, % of control at 10 µM: 58.1%
HT-29
  growth, % of control at 10 µM: 10%
KM12
  growth, % of control at 10 µM: 28.1%
[26]
  GI50: 3.03 µM
MDA-MB-231 [27]
  GI50: 3.36 µM
[28]
  GI50: 3.62 µM
MDA-MB-468
  GI50: 0.69 µM
